We go through one molecule from ChEMBL document CHEMBL3044914, “Synthesis of novel 12-aryl-8,9,10,12-tetrahydrobenzo[a]xanthene-11-thiones and evaluation of their biocidal effects” (2012).

Molecules are shown by their SMILES. Values after ≈ are worked out from the molar mass of the structure shown.

Experiment [1] is described as follows: Inhibition of soil urease assessed as urea-N level at 1% compound level measured after 9 hr. Conditions: concentration not given here. The procedure, abridged:
(§1)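 Soil from cultivated institute farm fields, 50 g air-dried per beaker, moisture kept daily with distilled water. Compound in acetone added at 1% of applied urea-N (0.1 mg); urea-alone control; completely randomized design, three replicates. 5 g samples taken at 9 and 27 h, extracted with 1 M sodium sulfate containing phenyl mercuric acetate to stop hydrolysis; urea-N estimated.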

A short description of experiment [2]: Inhibition of soil urease assessed as urea-N level at 1% compound level measured after 27 hr. Conditions: concentration not given here. The procedure, abridged: as §1
Experiment [3] has as its system Spodoptera litura. The experiment in a line: Insect growth regulatory activity against Spodoptera litura third-instar larvae assessed as growth inhibition index at 0.1% measured after 24 hr post compound treatment by leaf-dip method. In kind it is functional.
Experiment [4] relates to Spodoptera litura. The experiment in a line: Insect growth regulatory activity against Spodoptera litura third-instar larvae assessed as normal adult level at 0.1% measured after 24 hr post compound treatment by leaf-dip method. In kind it is functional.
Experiment [5] concerns Spodoptera litura. The experiment in a line: Insect growth regulatory activity against Spodoptera litura third-instar larvae assessed as abnormal or dead larva level at 0.1% measured after 24 hr post compound treatment by leaf-dip method. The class given is functional. The procedure, abridged: (§2)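 Third-instar larvae were reared on artificial diet, newly moulted and pre-weighed at 30–40 mg. The 0.1% solution was a stock, applied at different concentrations. Leaves on moistened filter paper in Petri dishes were sprayed with the test solution and dried. Ten larvae were placed per dish, in triplicate, with carrier-solvent controls. Larval weight, mortality, pupation, deformed pupae, intermediates, adult emergence and deformed adults were recorded after 24 h.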

Experiment [6] deals with Spodoptera litura. The experiment is described as follows: Insect growth regulatory activity against Spodoptera litura third-instar larvae assessed as abnormal pupa or dead pupa level at 0.1% measured after 24 hr post compound treatment by leaf-dip method. The class given is functional. The procedure, abridged:
as §2

Experiment [7] deals with Spodoptera litura. The experiment in a line: Insect growth regulatory activity against Spodoptera litura third-instar larvae assessed as mortality at 0.1% measured after 24 hr post compound treatment by leaf-dip method. In kind it is functional. The procedure, abridged: as §2
The test system of experiment [8] is Spodoptera litura. The experiment in a line: Insecticidal activity against Spodoptera litura third-instar larvae fed on 0.1% compound pre-treated castor leaves assessed as mortality after 24 hr post compound treatment by feeding method. The class given is functional. The procedure, abridged:
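Castor leaf was dipped for 2 s in a 0.1% solution, air-dried and placed on moist filter paper in 9 cm Petri plates. Third-instar larvae aged 7 ± 1 day were prestarved 4 h and released singly into each plate. There were thirty replications per treatment, with a solvent control. Mortality was scored at 24 h.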

The test system of experiment [9] is Spodoptera litura. The experiment is described as follows: Insecticidal activity against Spodoptera litura third-instar larvae exposed to 0.1% compound on ventral side of larvae assessed as mortality after 24 hr post compound treatment by contact method. In kind it is functional. The procedure, abridged:
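Topical treatment of third-instar larvae aged 7 ± 1 day. Each treatment was run in triplicate with solvent as control. Mortality was recorded after 24 h.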

In a further experiment the test system is Alternaria porri. The experiment is described as follows: Antifungal activity against Alternaria porri by food poison technique. The class given is functional. Conditions: read-out: ED50 (the source's name).
The test system of the next experiment is Fusarium oxysporum. The experiment is described as follows: Antifungal activity against Fusarium oxysporum by food poison technique. In kind it is functional. As to conditions: read-out: ED50 (the source's name).
The subject of another experiment is Athelia rolfsii. The experiment is described as follows: Antifungal activity against Athelia rolfsii by food poison technique. The class given is functional. Conditions: Agroathelia rolfsii; read-out: ED50 (the source's name).
For another experiment, the system named is Macrophomina phaseolina. The experiment in a line: Antifungal activity against Rhizoctonia bataticola by food poison technique. The class given is functional. As to conditions: read-out: ED50 (the source's name).

Turning to `COc1cc(C2C3=C(CC(C)(C)CC3=S)Oc3ccc4ccccc4c32)ccc1O` (stereo not drawn), the inhibition in [1] is -6%; in experiment [2], 12%. Further, in the experiment on Spodoptera litura [3], the “growth inhibition (GI)” value came to 30%. Moreover, the results for the Activity in the experiment on Spodoptera litura [4], in the experiment with Spodoptera litura [5] and in the experiment on Spodoptera litura [6] were 70%, 0% and 20%, respectively. The figures for the mortality in the experiment with Spodoptera litura [7], in the experiment on Spodoptera litura [8] and in the experiment with Spodoptera litura [9] were 10%, 10% and 0%, respectively. Moreover, the EC50 in the experiment with Alternaria porri was 433 µg/mL (≈ 1040 µM); in the experiment with Fusarium oxysporum, 438 µg/mL (≈ 1050 µM); in the experiment with Athelia rolfsii, 670 µg/mL (≈ 1610 µM); in the experiment with Macrophomina phaseolina, 567 µg/mL (≈ 1360 µM).
